# Results reported in ChEMBL document CHEMBL1126145, “Phenyl-substituted analogues of oxotremorine as muscarinic antagonists” (J Med Chem, 1992).
# Species on record: Mus musculus
# Test: Antimuscarinic activity on the intact mice.(Dose required to double the dose of oxotremorine inducing a predetermined tremor intensity.)
# Type: functional
# In short: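 Male Swiss-Webster mice (24-32 g). Antagonist given i.p. at 200 µmol/kg to groups of ≥6 mice; 6 untreated controls. 20 min later, the i.v. oxotremorine ED50 was estimated by the up-and-down method, with intermittent spontaneous (grade 2) tremor as endpoint. Active compounds were tested at two further doses. The dose doubling the oxotremorine ED50 was found by linear regression of ED50 vs antagonist dose (including zero).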
row,SMILES,Tremorolytic dose [µM/kg]
1,CC(=O)N(CC#CCN1CCCC1)Cc1ccccc1,154
2,CN(CC#CCN1CCCC1)C(=O)Cc1ccccc1,>200
3,CC1CCC(=O)N1CC#CCN1CCCC1 (stereo unspecified),0.4
4,CC(=O)N(C)C(C#CCN1CCCC1)c1ccccc1 (stereo unspecified),17.4
5,O=C1CCCN1C(C#CCN1CCCC1)c1ccccc1 (stereo unspecified),8.93
6,O=C1CCC(c2ccccc2)N1CC#CCN1CCCC1 (stereo unspecified),55.6
7,O=C1CCCN1CC#CCN1CCC(c2ccccc2)C1 (stereo unspecified),122
8,O=C1C(c2ccccc2)CCN1CC#CCN1CCCC1 (stereo unspecified),>200
9,CN1[C@@H]2CC[C@H]1C[C@@H](OC(=O)C(CO)c1ccccc1)C2 (stereo partly specified) [ATROPINE],0.9
10,CN(C(=O)C(F)(F)F)C(C#CCN1CCCC1)c1ccccc1 (stereo unspecified),26.5
11,O=C1CC(c2ccccc2)CN1CC#CCN1CCCC1 (stereo unspecified),>200
12,CC(C#CCN1CCCC1)N1CCCC1=O (stereo unspecified),0.5
13,CC(=O)N(C)C(C)C#CCN1CCCC1 (stereo unspecified),0.6
14,CC(C#CCN1CCCC1)N1C(=O)CCC1=O (stereo unspecified),1.2
15,O=C1CCC(=O)N1C(C#CCN1CCCC1)c1ccccc1 (stereo unspecified),7.29

# Target: Muscarinic acetylcholine receptor
# Test: Determination of dissociation constant from antimuscarinic activity on isolated guinea pig ileum.
# Type: tissue-based, Cavia porcellus
row,Kd [nM],SMILES
1,620,CC(=O)N(C)C(C#CCN1CCCC1)c1ccccc1 (stereo unspecified)
2,200,O=C1CCCN1C(C#CCN1CCCC1)c1ccccc1 (stereo unspecified)
3,850,O=C1CCC(c2ccccc2)N1CC#CCN1CCCC1 (stereo unspecified)
4,8100,O=C1CCCN1CC#CCN1CCC(c2ccccc2)C1 (stereo unspecified)
5,11210,O=C1C(c2ccccc2)CCN1CC#CCN1CCCC1 (stereo unspecified)
6,500,CN(C(=O)C(F)(F)F)C(C#CCN1CCCC1)c1ccccc1 (stereo unspecified)
7,15220,O=C1CC(c2ccccc2)CN1CC#CCN1CCCC1 (stereo unspecified)
8,100,O=C1CCC(=O)N1C(C#CCN1CCCC1)c1ccccc1 (stereo unspecified)

row,SMILES,Kd [nM]
1,CC(=O)N(CC#CCN1CCCC1)Cc1ccccc1,5890
2,CN(CC#CCN1CCCC1)C(=O)Cc1ccccc1,20500
3,CC(C#CCN1CCCC1)N1CCCC1=O (stereo unspecified),91

# Target: Muscarinic acetylcholine receptor
# Test: Inhibition of [3H]N-methylscopolamine binding to muscarinic acetylcholine receptor of rat cerebral cortex.
# Type: tissue-based
# In short: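 Male Sprague-Dawley rat (200-300 g) cortex homogenized in 50 mM Na-K phosphate pH 7.4, spun 30000g, resuspended at 10 mg wet tissue/mL. Incubated with (-)-[3H]NMS 0.3 nM plus competitor for 30 min at 30 °C; filtration assay. IC50 from one-site nonlinear fit, converted to Ki by Cheng-Prusoff. Three experiments, each in triplicate.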
row,Ki [nM],SMILES
1,310,CC(=O)N(C)C(C#CCN1CCCC1)c1ccccc1 (stereo unspecified)
2,110,O=C1CCCN1C(C#CCN1CCCC1)c1ccccc1 (stereo unspecified)
3,540,O=C1CCC(c2ccccc2)N1CC#CCN1CCCC1 (stereo unspecified)
4,2400,O=C1CCCN1CC#CCN1CCC(c2ccccc2)C1 (stereo unspecified)
5,6910,O=C1C(c2ccccc2)CCN1CC#CCN1CCCC1 (stereo unspecified)
6,230,CN(C(=O)C(F)(F)F)C(C#CCN1CCCC1)c1ccccc1 (stereo unspecified)
7,5770,O=C1CC(c2ccccc2)CN1CC#CCN1CCCC1 (stereo unspecified)
8,120,O=C1CCC(=O)N1C(C#CCN1CCCC1)c1ccccc1 (stereo unspecified)

row,SMILES,Ki [nM]
1,CC(=O)N(CC#CCN1CCCC1)Cc1ccccc1,1290
2,CN(CC#CCN1CCCC1)C(=O)Cc1ccccc1,5200
